# This excerpt belongs to a sample that is enriched for hits.
# RORA inh – inhibitors of human nuclear receptor RORA; P35398; CHO-K1 Gal4-RORA LBD luciferase reporter, luminescence; inhibition, % at 10 µM; 65,000 compounds, 0.43% hits;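 active means inhibition above the mean of all tested compounds plus 3 SD, cut at about 52% in these data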;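 further: 0% = RORA-transfected cells with DMSO and 100% = mock-transfected cells lacking RORA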
# Target sequence (P35398 whole entry, looked up, the tested form may be a part): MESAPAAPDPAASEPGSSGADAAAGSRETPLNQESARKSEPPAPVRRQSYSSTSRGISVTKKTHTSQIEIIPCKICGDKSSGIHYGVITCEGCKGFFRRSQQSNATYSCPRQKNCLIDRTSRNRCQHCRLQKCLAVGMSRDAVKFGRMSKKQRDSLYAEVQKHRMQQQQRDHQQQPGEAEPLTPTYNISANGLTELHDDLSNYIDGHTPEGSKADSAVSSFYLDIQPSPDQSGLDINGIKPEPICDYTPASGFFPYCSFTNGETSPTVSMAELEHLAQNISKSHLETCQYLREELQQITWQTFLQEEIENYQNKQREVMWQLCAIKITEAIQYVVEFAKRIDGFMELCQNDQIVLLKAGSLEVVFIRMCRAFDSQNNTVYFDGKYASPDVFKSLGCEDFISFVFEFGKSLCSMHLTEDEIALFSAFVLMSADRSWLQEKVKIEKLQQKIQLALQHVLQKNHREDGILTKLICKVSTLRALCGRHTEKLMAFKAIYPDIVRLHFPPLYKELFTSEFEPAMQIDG
#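 Test system: CHO-K1 cells with Gal4-hRORA LBD fusion and pG5-luc reporter | Timing: 20 h compound treatment, 37 °C | Detection: Luminescence from basal luciferase reporter expression | Read-out basis: % inhibition of basal luciferase versus +RORA/-RORA DMSO controls | Repeats: One measurement per compound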
# * marks the source's active call; other numbers are inactive results.
SMILES,RORA inh
CCN1CCN(C(=O)C2c3cc(OC)c(OC)cc3C(=O)N(C)C2c2ccc(SC)cc2)CC1 (stereo not drawn),4.9
Cc1cc(C)c(NC(=O)Cn2c(=O)n(Cc3ccco3)c(=O)c3ccccc32)c(C)c1,10.2
CCN(CC)c1ccc(NC(=O)C2CC3CCC2C3)cc1 (stereo not drawn),-54.6
O=C(Nc1nc(-c2cccnc2)cs1)c1ccc(S(=O)(=O)N2CCOCC2)cc1,20.5
CC(C)C(=O)N1CCN(c2nc(-c3ccccc3)c3c(c2C#N)CCCC3)CC1,32.9
COc1ccc(OC)c(NC(=O)CSc2nnnn2-c2ccc3c(c2)OCO3)c1,79.9*
CCOC(=O)c1ccc(Oc2cc(C)nc(SC)n2)cc1,-56.6
Cc1nnc(C)n1/N=C/C=C/c1ccccc1,2.7
O=S(=O)(c1ccc(NC2CCCCC2)cc1)N1CCOCC1,11.8
Cc1cc(NO)nc(-c2ccc(Br)cc2)n1,-59.3
CCCCOc1ncnc2c1[nH]c1ccc(F)cc12,70.4*
CCNc1nc(N)c(C(=O)c2ccc(Cl)s2)s1,-49.8
Cc1ccc(-c2cc3nc(C)cc(NCc4ccco4)n3n2)cc1,-59.1
CC(=O)Nc1ccc(S(=O)(=O)NCCNC(=O)c2ccccc2F)cc1,3.7
Cn1c(COc2ccccc2)nnc1SCCN1CCOCC1,-6.4
CCCOc1ccc(N2CC(C(=O)Nc3ncccc3C)CC2=O)cc1 (stereo not drawn),19.2
O=C(Nc1ccc2c(c1)OCO2)C1CCCCN1S(=O)(=O)c1ccc(F)cc1 (stereo not drawn),8.4
Cc1ccc(C2=Nc3ccccc3NC(C)(c3ccc(C)o3)C2)o1 (stereo not drawn),-52.7
Nc1nc(CSc2nc3ccccc3s2)nc(N2CCCCC2)n1,-14.1
CC(C)=CCC(C)(C)CNC(=O)NC1CCCCC1,-4.7
Cc1ccc(NC(=O)c2ocnc2C)cc1Cl,-61.4
Cc1cccc(-n2ncc3c(N4CCOCC4)ncnc32)c1,67.3*
Nc1ccc(-c2nc3c(Cl)cc(N)cc3[nH]2)cc1,78.7*
CC1CCc2c(sc(NC(=O)c3noc4c3CCCC4)c2C(N)=O)C1 (stereo not drawn),-100.8
Cc1cccc(-c2noc(Cc3ccc(Cl)cc3)n2)c1,-12.0
SMILES,RORA inh
c1ccn2c(CNc3ncnc4sccc34)nnc2c1,-1.7
COc1ccc(-c2cc3nc4n(c(=O)c3s2)CCOC4)cc1,60.2*
CCN(Cc1ccccc1)S(=O)(=O)c1ccc(C(=O)Nc2nnc(-c3ccccc3OC)o2)cc1,48.6
COc1ccc(C(=O)Nc2ccc(C)cn2)c(OC)c1,78.3*
CCCc1cc(=O)[nH]c(SCC(=O)Nc2ccc(OC(F)F)cc2)n1,18.3
CN(C)Cc1cc(C(C)(C)c2cc(CN(C)C)c(O)c(CN(C)C)c2)cc(CN(C)C)c1O,-1.0
Cc1cc2ccccc2c(=O)n1CC(=O)Nc1ccc2c(c1)OCO2,3.3
CN1CCN(C(=O)c2ccc(COc3ccc(Cl)cc3Cl)cc2)CC1,-4.2
CCN1C(=O)NC(c2cccnc2)C(C(=O)OC)=C1C (stereo not drawn),15.0
CC1CN(c2ncnc3c2cnn3-c2ccc(Cl)cc2)CC(C)O1 (stereo not drawn),-67.1
CCc1ccc(NC(=O)N(CCCN2CCOCC2)C(C)c2cc3cccc(OC)c3o2)cc1 (stereo not drawn),5.2
CCOc1ccc(C2=Nn3c(nnc3-c3ccccc3OC)SC2)cc1,54.0*
COc1ccc(CNC(=O)CN(CC2CCCO2)C(=O)CNS(=O)(=O)c2ccc(F)cc2)cc1 (stereo not drawn),20.0
CCOc1ccc2oc(-c3ccccc3)c(C(=O)N3CCN(CCO)CC3)c2c1,8.6
Cc1cccc(-n2ncc3c(N(C)Cc4ccccc4)ncnc32)c1,-55.5
C/C(O)=c1/ccc2cccc3nc(C)nc1c23,3.4
Cc1nn(-c2nc3ccccc3[nH]2)c(N)c1-c1ccccc1,-54.3
C=CCNc1ncnc2c1cnn2-c1cccc(C)c1,-54.7
CN1CC(=O)N(CCOc2ccccc2)C1=O,6.4
CN(C)CCN1C(=O)C(=O)/C(=C(/O)c2ccc(F)cc2)C1c1ccccc1 (stereo not drawn),-23.5
C=CCOc1ccc(C2c3c(oc4ccccc4c3=O)C(=O)N2c2ccccn2)cc1OCC (stereo not drawn),-10.5
CCCCN(CCCC)S(=O)(=O)c1ccc(C(=O)Nc2nnc(CSC)o2)cc1,61.3*
CCCCNC(=O)c1cc2c(=O)n3cccc(C)c3nc2n(Cc2ccncc2)c1=N,20.3
COc1ccc(C(=O)Cn2c(N3CCOCC3)nc3ccccc32)cc1OC,19.3
COc1ccccc1N1CCN(c2cc(=O)n(-c3ccccc3Cl)c(=O)[nH]2)CC1,-12.0
SMILES,RORA inh
Cc1cccc(-n2ncc3c(N4CCC5(CC4)OCCO5)ncnc32)c1,-49.1
CC1CC(C)CN(C(=O)CSc2nnc(-c3ccc(Cl)s3)o2)C1 (stereo not drawn),-10.0
O=C(O)CCSc1nc2ccccc2s1,54.4*
O=C(NCc1cccs1)C1CC(=O)N(c2ccc(F)cc2)C1 (stereo not drawn),-19.7
O=C(Nc1nc2ccccc2[nH]1)c1ccccc1F,86.5*
Cc1cccc(C)c1OCC(=O)NCc1nnc(SCC(=O)NC2CCCCC2)n1C,4.4
Cc1ccc(-n2ncc3c(NCc4ccccc4)ncnc32)cc1,-60.9
O=C(/C=C\Nc1ccc2c(c1)OCO2)c1ccccn1,84.8*
CCOc1ccccc1Nc1ncnc2ccccc12,-14.0
Cc1ccc(NC2=Nc3ccccc3CS2)cc1,61.0*
CC(=O)c1ccc(N2CCN(C(=O)c3ccc(OCc4c(C)noc4C)cc3)CC2)cc1,9.0
CCN1CCN(C(CNS(=O)(=O)c2ccc(OC)cc2)c2cccnc2)CC1 (stereo not drawn),-10.8
CCOc1ccc(OCc2cccc(C(=O)O)c2)cc1,93.8*
CCC(=O)Nc1c(OC(=O)CC)ccc2c(C)cc(=O)oc12,-2.6
CS(=O)(=O)N(CC(=O)NCC1CCCO1)c1ccc(F)c(Cl)c1 (stereo not drawn),6.4
CCOC(=O)N1CCN(C(=O)c2cccc(-n3c(=S)[nH]c4cc(Cl)ccc4c3=O)c2)CC1,0.4
O=C(CN(Cc1ccc2c(c1)OCO2)C(=O)c1cnsn1)NC1CCCC1,5.7
O=c1c2c3n(c(=O)nc2[nH]n1-c1ccccc1)CCCCC3,10.5
CN1CCN(c2ncnc3c2cnn3-c2ccc(Cl)cc2)CC1,21.5
CC1(C)COCN1S(=O)(=O)c1ccc(C(=O)Nc2nnc(-c3ccc(Cl)s3)o2)cc1,52.9*
CCOC(=O)c1cc2sccc2n1CC(=O)N1CCN(C(=O)c2ccco2)CC1,17.8
O=C(O)c1cccc(COc2ccc(CO)cc2Cl)c1,93.8*
c1ccc(Oc2ccc(-n3cnnn3)cc2)cc1,4.6
CCc1nnc2c3cnn(-c4ccc(C)c(C)c4)c3ncn12,-56.9
Cc1oc2cc3c(C(=O)OCCN(C)C)c(C)oc3cc2c1C(=O)OCCN(C)C,82.1*
SMILES,RORA inh
Cc1ccccc1S(=O)(=O)Cc1ccc(C(=O)NCCCOC(C)C)o1,17.2
CCOC(=O)C(C(=O)OCC)C(CC(=O)C1CC1)c1ccccc1 (stereo not drawn),6.7
COc1ccc(CNc2cc(C)nc3ncnn23)c(OC)c1,67.0*
O=C(Nc1ccccc1)OCc1ccccn1,-60.5
CCN(CC)c1ccc(NC(=O)c2ccccc2F)cc1,-70.2
COC(=O)[C@@H](NC(=O)NCc1ccco1)C(C)C,-7.1
COc1ccccc1-c1nnc(SCC(=O)Nc2nc(-c3ccccc3)cs2)n1C,-14.2
COc1ccc(S(=O)(=O)N(C)CC(=O)N2CCC(C)CC2)cc1Cl,14.8
Cc1ccc(S(=O)(=O)c2nc(-c3cccs3)oc2SCC(N)=O)cc1,-8.7
CCCC(=O)Nc1ccc(Cl)c(NC(=O)CC)c1,11.7
C=CCNC(=O)c1cc(-c2ccc(Br)cc2)on1,-61.1
CC1CCc2c(sc3nc(SCc4nc(-c5ccccc5)no4)n(C)c(=O)c23)C1 (stereo not drawn),18.5
